The subject of data set [1] is Raji. Kind of data set: Antiproliferative activity against human Raji cells assessed as growth inhibition at 5 uM after 72 hrs. Type of data set: functional. Particulars: read-out: GI. Put shortly: (§1)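 RAJI and U-937 cells from ATCC, grown in RPMI 1640 with 10% heat-inactivated fetal calf serum and 1% antibiotic–antimycotic at 37 °C, humid 5% CO2. Treated 72 h; DMSO-treated cells as negative control; proliferation measured by a previously described method.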

The target in a further data set is Histone deacetylase 8 (Homo sapiens, UniProt Q9BY41). Kind of data set: Inhibition of recombinant HDAC8 (unknown origin) using Fluor-de-Lys-HDAC8 as substrate by fluorescence assay.
Data set [2] can be described thus: Antiproliferative activity against human U937 cells assessed as growth inhibition at 5 uM after 72 hrs. Type of data set: functional. Particulars: U-937, 72 h, read-out: GI. In outline:
as §1

In data set [3] the target is T1, Tyrosine-protein kinase receptor UFO (Homo sapiens, UniProt P30530).
T1 sequence (P30530 whole entry): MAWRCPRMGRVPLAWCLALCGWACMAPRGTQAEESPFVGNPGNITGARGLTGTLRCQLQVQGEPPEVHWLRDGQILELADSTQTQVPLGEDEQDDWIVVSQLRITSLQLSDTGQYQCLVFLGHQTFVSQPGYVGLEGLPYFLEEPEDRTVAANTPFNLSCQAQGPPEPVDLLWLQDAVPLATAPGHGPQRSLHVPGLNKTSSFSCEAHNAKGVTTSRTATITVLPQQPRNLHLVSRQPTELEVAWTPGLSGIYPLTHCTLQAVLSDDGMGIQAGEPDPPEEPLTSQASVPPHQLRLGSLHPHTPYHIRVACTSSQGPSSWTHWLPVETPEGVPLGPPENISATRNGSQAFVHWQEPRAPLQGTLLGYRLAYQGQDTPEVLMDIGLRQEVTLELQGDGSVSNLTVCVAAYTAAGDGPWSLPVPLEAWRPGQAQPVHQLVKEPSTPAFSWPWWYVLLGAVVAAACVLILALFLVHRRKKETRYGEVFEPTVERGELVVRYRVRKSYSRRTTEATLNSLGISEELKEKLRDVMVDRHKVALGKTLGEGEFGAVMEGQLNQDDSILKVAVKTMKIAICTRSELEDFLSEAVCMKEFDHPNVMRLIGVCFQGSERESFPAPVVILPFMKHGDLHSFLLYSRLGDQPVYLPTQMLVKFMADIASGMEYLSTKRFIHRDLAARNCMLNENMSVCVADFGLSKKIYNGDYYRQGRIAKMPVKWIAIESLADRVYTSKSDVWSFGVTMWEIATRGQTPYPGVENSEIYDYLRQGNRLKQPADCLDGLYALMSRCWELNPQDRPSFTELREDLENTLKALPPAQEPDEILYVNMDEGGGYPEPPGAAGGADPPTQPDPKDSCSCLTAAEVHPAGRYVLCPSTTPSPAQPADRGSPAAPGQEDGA
Kind of data set: Inhibition of AXL (unknown origin).

The next data set concerns PBMC. Kind of data set: Cytotoxicity against PBMC (unknown origin) assessed as growth inhibition after 48 hrs. Type of data set: cell-based. In outline: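 PBMCs isolated by a prior method, cultured in RPMI 1640 with 10% heat-inactivated FCS and 1% antibiotic–antimycotic at 37 °C, 5% CO2. Viability read after 48 h treatment, against DMSO-treated controls.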
For a further data set, the target named is Histone deacetylase 2 (Homo sapiens, UniProt Q92769). Kind of data set: Inhibition of recombinant HDAC2 (unknown origin) using Fluor-de-Lys-SIRT1 as substrate by fluorescence assay.
Data set [4] addresses Insulin-like growth factor 1 receptor (Homo sapiens, UniProt P08069). Kind of data set: Inhibition of IGF1R (unknown origin).
Data set [5] concerns the target Protein deacetylase HDAC6 (Homo sapiens, UniProt Q9UBN7). Kind of data set: Inhibition of recombinant HDAC6 (unknown origin) using Fluor-de-Lys-SIRT1 as substrate by fluorescence assay.
Data set [6] deals with Dual specificity mitogen-activated protein kinase kinase 1 (Homo sapiens, UniProt Q02750). Kind of data set: Inhibition of wild type MEK1 (unknown origin).
Data set [7] in a line: Antiproliferative activity against human U937 cells assessed as growth inhibition at 25 uM after 72 hrs. Type of data set: functional. The following applies: U-937, 72 h, read-out: GI. In outline:
as §1

For data set [8], the system named is Raji. Kind of data set: Antiproliferative activity against human Raji cells assessed as growth inhibition at 25 uM after 72 hrs. Type of data set: functional. Particulars: read-out: GI. In outline:
as §1

The IC50 is the midpoint of a concentration-inhibition curve.

Chain of Histone deacetylase 8 (Q9BY41 whole entry): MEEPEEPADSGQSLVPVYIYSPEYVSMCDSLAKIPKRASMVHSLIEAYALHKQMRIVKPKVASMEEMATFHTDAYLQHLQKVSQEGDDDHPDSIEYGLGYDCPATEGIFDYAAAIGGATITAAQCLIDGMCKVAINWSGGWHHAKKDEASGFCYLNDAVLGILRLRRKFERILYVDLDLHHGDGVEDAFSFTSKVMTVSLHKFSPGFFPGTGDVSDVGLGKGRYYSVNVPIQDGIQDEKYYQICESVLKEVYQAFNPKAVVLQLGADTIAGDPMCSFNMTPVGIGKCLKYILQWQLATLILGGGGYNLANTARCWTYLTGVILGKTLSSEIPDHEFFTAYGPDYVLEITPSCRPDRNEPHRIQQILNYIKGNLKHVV
Chain of Histone deacetylase 2 (Q92769 whole entry): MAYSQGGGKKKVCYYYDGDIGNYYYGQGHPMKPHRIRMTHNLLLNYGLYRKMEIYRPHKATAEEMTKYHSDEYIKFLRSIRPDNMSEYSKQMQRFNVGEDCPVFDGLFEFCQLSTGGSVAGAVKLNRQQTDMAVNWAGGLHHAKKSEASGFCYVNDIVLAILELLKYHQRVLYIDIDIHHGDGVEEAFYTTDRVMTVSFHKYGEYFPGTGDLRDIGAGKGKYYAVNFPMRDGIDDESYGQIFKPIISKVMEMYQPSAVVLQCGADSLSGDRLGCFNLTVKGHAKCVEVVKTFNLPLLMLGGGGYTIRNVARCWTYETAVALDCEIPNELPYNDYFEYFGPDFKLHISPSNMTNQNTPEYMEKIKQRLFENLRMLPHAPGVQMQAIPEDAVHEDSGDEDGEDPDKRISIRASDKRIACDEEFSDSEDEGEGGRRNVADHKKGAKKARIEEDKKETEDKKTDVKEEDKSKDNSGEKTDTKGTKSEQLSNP
Chain of Protein deacetylase HDAC6 (Q9UBN7 whole entry): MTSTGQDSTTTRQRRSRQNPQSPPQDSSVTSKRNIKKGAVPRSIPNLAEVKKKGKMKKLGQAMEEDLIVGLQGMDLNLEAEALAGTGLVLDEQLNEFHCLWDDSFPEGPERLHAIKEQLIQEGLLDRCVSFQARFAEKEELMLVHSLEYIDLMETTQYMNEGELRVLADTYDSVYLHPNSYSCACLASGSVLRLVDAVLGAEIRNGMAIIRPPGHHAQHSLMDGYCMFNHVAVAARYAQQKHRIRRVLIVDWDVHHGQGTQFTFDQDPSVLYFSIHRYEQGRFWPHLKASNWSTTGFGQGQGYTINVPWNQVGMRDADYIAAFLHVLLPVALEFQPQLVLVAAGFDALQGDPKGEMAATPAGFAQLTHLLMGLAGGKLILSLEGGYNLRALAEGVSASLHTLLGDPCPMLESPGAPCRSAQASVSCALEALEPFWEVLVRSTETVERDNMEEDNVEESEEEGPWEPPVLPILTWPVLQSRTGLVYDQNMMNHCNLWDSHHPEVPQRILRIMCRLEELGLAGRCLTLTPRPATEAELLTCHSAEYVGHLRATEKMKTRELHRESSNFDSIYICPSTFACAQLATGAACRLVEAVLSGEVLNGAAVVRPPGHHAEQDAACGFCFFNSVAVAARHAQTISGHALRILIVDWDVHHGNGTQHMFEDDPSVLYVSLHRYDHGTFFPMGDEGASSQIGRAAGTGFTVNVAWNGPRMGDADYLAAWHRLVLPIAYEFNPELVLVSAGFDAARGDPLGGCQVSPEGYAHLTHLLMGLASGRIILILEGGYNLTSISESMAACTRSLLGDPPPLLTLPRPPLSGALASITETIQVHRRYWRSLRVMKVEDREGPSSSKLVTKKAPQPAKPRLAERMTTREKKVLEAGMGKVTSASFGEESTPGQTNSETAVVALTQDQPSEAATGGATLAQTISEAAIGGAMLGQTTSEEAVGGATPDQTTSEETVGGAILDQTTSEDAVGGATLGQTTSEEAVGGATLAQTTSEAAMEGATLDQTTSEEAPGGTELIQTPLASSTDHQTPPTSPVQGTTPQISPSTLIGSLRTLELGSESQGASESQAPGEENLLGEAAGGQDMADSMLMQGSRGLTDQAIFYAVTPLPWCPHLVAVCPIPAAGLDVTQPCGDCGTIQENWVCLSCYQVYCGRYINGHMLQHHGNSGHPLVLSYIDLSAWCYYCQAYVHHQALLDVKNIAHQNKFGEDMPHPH
Chain of Insulin-like growth factor 1 receptor (P08069 31-736 limits assumed): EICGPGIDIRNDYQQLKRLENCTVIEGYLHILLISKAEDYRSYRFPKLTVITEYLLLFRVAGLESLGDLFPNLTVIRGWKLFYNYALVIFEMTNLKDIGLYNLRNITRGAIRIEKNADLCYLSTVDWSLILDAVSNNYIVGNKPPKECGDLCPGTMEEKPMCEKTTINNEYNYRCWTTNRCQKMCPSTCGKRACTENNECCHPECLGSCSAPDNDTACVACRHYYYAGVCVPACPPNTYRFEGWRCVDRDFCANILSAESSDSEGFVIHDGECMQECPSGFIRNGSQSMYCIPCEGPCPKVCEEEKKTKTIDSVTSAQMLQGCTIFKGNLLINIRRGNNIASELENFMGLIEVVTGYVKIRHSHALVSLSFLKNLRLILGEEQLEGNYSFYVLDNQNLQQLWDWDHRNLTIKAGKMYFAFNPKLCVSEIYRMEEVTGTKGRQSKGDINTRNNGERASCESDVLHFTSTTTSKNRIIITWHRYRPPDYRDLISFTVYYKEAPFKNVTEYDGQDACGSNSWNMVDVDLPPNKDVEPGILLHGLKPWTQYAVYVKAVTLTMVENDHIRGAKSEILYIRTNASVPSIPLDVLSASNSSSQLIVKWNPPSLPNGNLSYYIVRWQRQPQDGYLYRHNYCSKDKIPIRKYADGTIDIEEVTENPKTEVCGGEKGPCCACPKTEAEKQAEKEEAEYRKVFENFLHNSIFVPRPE
Chain of Insulin-like growth factor 1 receptor (P08069 741-1367 limits assumed): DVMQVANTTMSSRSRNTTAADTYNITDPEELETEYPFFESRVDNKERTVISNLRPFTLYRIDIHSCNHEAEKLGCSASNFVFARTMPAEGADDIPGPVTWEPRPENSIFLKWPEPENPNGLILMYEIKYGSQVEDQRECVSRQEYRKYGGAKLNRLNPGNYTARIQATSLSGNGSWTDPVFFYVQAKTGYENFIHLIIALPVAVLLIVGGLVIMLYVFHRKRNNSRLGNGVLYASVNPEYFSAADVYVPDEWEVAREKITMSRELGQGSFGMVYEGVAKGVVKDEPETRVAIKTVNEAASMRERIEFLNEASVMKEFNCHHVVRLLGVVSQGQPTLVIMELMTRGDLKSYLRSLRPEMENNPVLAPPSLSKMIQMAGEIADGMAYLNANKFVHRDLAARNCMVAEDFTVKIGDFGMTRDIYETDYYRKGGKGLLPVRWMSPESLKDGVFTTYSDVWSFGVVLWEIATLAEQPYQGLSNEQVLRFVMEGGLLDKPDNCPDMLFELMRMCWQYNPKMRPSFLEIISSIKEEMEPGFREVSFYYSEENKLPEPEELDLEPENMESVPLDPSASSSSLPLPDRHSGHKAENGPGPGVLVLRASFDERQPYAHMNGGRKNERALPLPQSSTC
Chain of Dual specificity mitogen-activated protein kinase kinase 1 (Q02750 whole entry): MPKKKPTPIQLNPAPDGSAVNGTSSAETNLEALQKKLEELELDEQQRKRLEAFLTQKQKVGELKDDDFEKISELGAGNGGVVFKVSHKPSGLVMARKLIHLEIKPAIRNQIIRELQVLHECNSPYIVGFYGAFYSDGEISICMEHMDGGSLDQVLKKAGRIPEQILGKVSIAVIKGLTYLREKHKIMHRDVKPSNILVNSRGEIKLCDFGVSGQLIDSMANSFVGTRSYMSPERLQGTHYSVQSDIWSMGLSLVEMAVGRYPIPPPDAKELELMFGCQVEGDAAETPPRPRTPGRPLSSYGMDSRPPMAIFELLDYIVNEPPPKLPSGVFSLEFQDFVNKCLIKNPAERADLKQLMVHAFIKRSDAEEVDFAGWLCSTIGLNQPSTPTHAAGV

Turning to `Cc1c(O)c(O)c2c(c1C=O)[C@@H]1O[C@H](O2)c2c(C)c(O)c(O)c(O)c2C1=O` (racemic), the inhibition of growth at 5 µM turned out to be 50% with Raji [1] and 32% in [2]. Also, the IC50 on Histone deacetylase 8 was 1600 nM; in data set [3], 160 nM; on Histone deacetylase 2, 10000 nM; in data set [4], 70 nM; in data set [5] it was 4600 nM; in [6], over 30000 nM. Further, the Activity entry in the data set with PBMC was “Non-toxic”.
As to `Cc1c(O)c(O)c(O)c(C=O)c1-c1cc2c(C=O)c(C)c(O)c(O)c2o1`, the IC50 on Histone deacetylase 8 was 2100 nM; in data set [3], 220 nM; on Histone deacetylase 2, 9100 nM; in data set [4], 150 nM; in data set [5], 6500 nM; in [6] it was over 30000 nM. Also, the values for the inhibition of growth at 25 µM (in data set [7]; in the data set with Raji [8]) were 30% and 55%, respectively. In addition, in the data set with PBMC, the Activity result is “Non-toxic”.
